Source: ChEMBL document CHEMBL5058577, “EUbOPEN Chemogenomics Library 2 (Multiplex)” (2022)

System: HEK-293T
Experiment: Multiplex assay against HEK293T
Assay type: toxicity, cell-based
Settings: human
In short: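 Cells were classed with CellPathfinder machine-learning gating, first as Hoechst high-intensity objects or normal cells, then (normal cells) as healthy, pyknosed or fragmented nuclei, and finally (pyknosed cells) as mitotic or apoptotic. Staining of live cells at seeding used Hoechst33342, BioTracker Green Microtubule Cytoskeleton Dye, MitoTracker Red and Annexin V Alexa Fluor 680, with imaging on a CQ1 microscope at 37°C and 5% CO2 after compound addition. Tubulin, mitochondrial-mass and membrane-permeability phenotypes are per cents of healthy-nucleus cells.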

[1] = 12 h, 1 µM, compound concentration 1 uM, replicate 1
[2] = 12 h, 1 µM, compound concentration 1 uM, replicate 2
[3] = 12 h, 10 µM, compound concentration 10 uM, replicate 1
[4] = 12 h, 10 µM, compound concentration 10 uM, replicate 2
[5] = 24 h, 1 µM, compound concentration 1 uM, replicate 1
[6] = 24 h, 1 µM, compound concentration 1 uM, replicate 2
[7] = 24 h, 10 µM, compound concentration 10 uM, replicate 1
[8] = 24 h, 10 µM, compound concentration 10 uM, replicate 2
[9] = 48 h, 1 µM, compound concentration 1 uM, replicate 1
[10] = 48 h, 1 µM, compound concentration 1 uM, replicate 2
[11] = 48 h, 10 µM, compound concentration 10 uM, replicate 1
[12] = 48 h, 10 µM, compound concentration 10 uM, replicate 2

Structure (SMILES): COc1cc2nc(N3CCN(C(=O)COc4c(OC)cccc4C(C)C)CC3)nc(N)c2cc1OC.Cl.Cl
- Population Apoptotic (%) [1]: 35%
- Population Fragmented Nuclei (%) [1]: 12%
- Population Healthy Nuclei (%) [1]: 77%
- Population Hoechst High Intensity Objects (%) [1]: 5%
- Population Membrane Permeable-Phenotype (%) [1]: 0%
- Population Mitochondria Different-Phenotype (%) [1]: 48%
- Population Mitotic Cells (%) [1]: 64%
- Population Normal (%) [1]: 94%
- Population Pyknosed Nuclei (%) [1]: 9%
- Population Tubulin-Different-Phenotype (%) [1]: 23%
- Total Cell Count [1]: 402
- Population Apoptotic (%) [2]: 46%
- Population Fragmented Nuclei (%) [2]: 8%
- Population Healthy Nuclei (%) [2]: 81%
- Population Hoechst High Intensity Objects (%) [2]: 4%
- Population Mitochondria Different-Phenotype (%) [2]: 58%
- Population Mitotic Cells (%) [2]: 53%
- Population Normal (%) [2]: 95%
- Population Tubulin-Different-Phenotype (%) [2]: 18%
- Total Cell Count [2]: 365
- Population Apoptotic (%) [3]: 52%
- Population Fragmented Nuclei (%) [3]: 13%
- Population Healthy Nuclei (%) [3]: 69%
- Population Hoechst High Intensity Objects (%) [3]: 25%
- Population Membrane Permeable-Phenotype (%) [3]: 1%
- Population Mitochondria Different-Phenotype (%) [3]: 74%
- Population Mitotic Cells (%) [3]: 48%
- Population Normal (%) [3]: 74%
- Population Pyknosed Nuclei (%) [3]: 17%
- Population Tubulin-Different-Phenotype (%) [3]: 81%
- Total Cell Count [3]: 386
- Population Apoptotic (%) [4]: 57%
- Population Fragmented Nuclei (%) [4]: 14%
- Population Healthy Nuclei (%) [4]: 67%
- Population Hoechst High Intensity Objects (%) [4]: 18%
- Population Membrane Permeable-Phenotype (%) [4]: 3%
- Population Mitochondria Different-Phenotype (%) [4]: 66%
- Population Mitotic Cells (%) [4]: 42%
- Population Normal (%) [4]: 81%
- Population Pyknosed Nuclei (%) [4]: 18%
- Population Tubulin-Different-Phenotype (%) [4]: 66%
- Total Cell Count [4]: 286
- Population Apoptotic (%) [5]: 35%
- Population Fragmented Nuclei (%) [5]: 11%
- Population Healthy Nuclei (%) [5]: 77%
- Population Hoechst High Intensity Objects (%) [5]: 5%
- Population Membrane Permeable-Phenotype (%) [5]: 0%
- Population Mitochondria Different-Phenotype (%) [5]: 27%
- Population Mitotic Cells (%) [5]: 64%
- Population Normal (%) [5]: 95%
- Population Pyknosed Nuclei (%) [5]: 10%
- Population Tubulin-Different-Phenotype (%) [5]: 19%
- Total Cell Count [5]: 540
- Population Apoptotic (%) [6]: 42%
- Population Fragmented Nuclei (%) [6]: 8%
- Population Healthy Nuclei (%) [6]: 84%
- Population Hoechst High Intensity Objects (%) [6]: 2%
- Population Mitochondria Different-Phenotype (%) [6]: 44%
- Population Mitotic Cells (%) [6]: 57%
- Population Normal (%) [6]: 97%
- Population Pyknosed Nuclei (%) [6]: 7%
- Population Tubulin-Different-Phenotype (%) [6]: 16%
- Total Cell Count [6]: 472
- Population Apoptotic (%) [7]: 42%
- Population Fragmented Nuclei (%) [7]: 14%
- Population Healthy Nuclei (%) [7]: 64%
- Population Hoechst High Intensity Objects (%) [7]: 29%
- Population Membrane Permeable-Phenotype (%) [7]: 2%
- Population Mitochondria Different-Phenotype (%) [7]: 68%
- Population Mitotic Cells (%) [7]: 57%
- Population Normal (%) [7]: 70%
- Population Pyknosed Nuclei (%) [7]: 21%
- Population Tubulin-Different-Phenotype (%) [7]: 69%
- Total Cell Count [7]: 498
- Population Apoptotic (%) [8]: 51%
- Population Fragmented Nuclei (%) [8]: 13%
- Population Healthy Nuclei (%) [8]: 59%
- Population Hoechst High Intensity Objects (%) [8]: 39%
- Population Mitochondria Different-Phenotype (%) [8]: 72%
- Population Mitotic Cells (%) [8]: 48%
- Population Normal (%) [8]: 60%
- Population Pyknosed Nuclei (%) [8]: 27%
- Population Tubulin-Different-Phenotype (%) [8]: 63%
- Total Cell Count [8]: 286
- Population Apoptotic (%) [9]: 28%
- Population Fragmented Nuclei (%) [9]: 16%
- Population Healthy Nuclei (%) [9]: 76%
- Population Hoechst High Intensity Objects (%) [9]: 2%
- Population Membrane Permeable-Phenotype (%) [9]: 1%
- Population Mitochondria Different-Phenotype (%) [9]: 18%
- Population Mitotic Cells (%) [9]: 71%
- Population Normal (%) [9]: 97%
- Population Pyknosed Nuclei (%) [9]: 6%
- Population Tubulin-Different-Phenotype (%) [9]: 11%
- Total Cell Count [9]: 930
- Population Apoptotic (%) [10]: 11%
- Population Fragmented Nuclei (%) [10]: 15%
- Population Healthy Nuclei (%) [10]: 78%
- Population Hoechst High Intensity Objects (%) [10]: 3%
- Population Membrane Permeable-Phenotype (%) [10]: 0%
- Population Mitotic Cells (%) [10]: 88%
- Population Normal (%) [10]: 96%
- Population Tubulin-Different-Phenotype (%) [10]: 12%
- Total Cell Count [10]: 737
- Population Apoptotic (%) [11]: 31%
- Population Fragmented Nuclei (%) [11]: 18%
- Population Healthy Nuclei (%) [11]: 56%
- Population Hoechst High Intensity Objects (%) [11]: 41%
- Population Membrane Permeable-Phenotype (%) [11]: 3%
- Population Mitochondria Different-Phenotype (%) [11]: 48%
- Population Mitotic Cells (%) [11]: 68%
- Population Normal (%) [11]: 58%
- Population Pyknosed Nuclei (%) [11]: 25%
- Population Tubulin-Different-Phenotype (%) [11]: 56%
- Total Cell Count [11]: 660
- Population Apoptotic (%) [12]: 30%
- Population Fragmented Nuclei (%) [12]: 17%
- Population Healthy Nuclei (%) [12]: 59%
- Population Hoechst High Intensity Objects (%) [12]: 46%
- Population Membrane Permeable-Phenotype (%) [12]: 1%
- Population Mitochondria Different-Phenotype (%) [12]: 49%
- Population Mitotic Cells (%) [12]: 69%
- Population Normal (%) [12]: 53%
- Population Pyknosed Nuclei (%) [12]: 23%
- Population Tubulin-Different-Phenotype (%) [12]: 38%
- Total Cell Count [12]: 430
